Drawing on ChEMBL document CHEMBL3045036, “Chemical composition, plant genetic differences, and antifungal activity of the essential oil of Helichrysum italicum G. Don ssp. microphyllum (Willd) Nym” (2003), this text covers MIC for five compounds.

Holding throughout (type): functional
In one assay the test system is Zymoseptoria tritici. The experiment in a line: Fungicidal activity against Zymoseptoria tritici. In short, it runs like this:
(§1)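 Broth microdilution MIC. Essential oil stock of 1 mg/mL was made in sterile broth with 50% ethanol, then serially diluted in 100 µL potato dextrose broth per well. Each well received 1 µL fungal suspension (~1 × 10^5 cells). Incubation matched the paper-disc test: several days at 24 °C. Growth and medium sterility were checked for each strain.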

A further assay relates to Rhizoctonia solani. In words: Fungicidal activity against Rhizoctonia solani. In short, it runs like this: as §1
In a further assay the test system is Fusarium graminearum. In words: Fungicidal activity against Fusarium graminearum. In short, it runs like this: as §1
In assay [1] the test system is Fusarium oxysporum f. sp. lycopersici. The experiment in a line: Fungicidal activity against Fusarium oxysporum f. sp. Lycopersici. The gist of the method:
as §1

The test system of another assay is Botrytis cinerea. In words: Fungicidal activity against Botryotinia fuckeliana. In short, it runs like this:
as §1

In the next assay the test system is Pyricularia oryzae. The experiment in a line: Fungicidal activity against Magnaporthe oryzae. In short, it runs like this: as §1
The next assay relates to Phytophthora capsici. The experiment in a line: Fungicidal activity against Phytophthora capsici. The gist of the method: as §1
The test system of a further assay is Globisporangium ultimum. In words: Fungicidal activity against Pythium ultimum. In short, it runs like this: as §1
Another assay concerns Athelia rolfsii. In words: Fungicidal activity against Athelia rolfsii. The settings on record: Agroathelia rolfsii. The gist of the method:
as §1

The next assay has as its system Helminthosporium. The experiment in a line: Fungicidal activity against Helminthosporium oryzae. In short, it runs like this: as §1
For a further assay, the system named is Cercospora beticola. In words: Fungicidal activity against Cercospora beticola. In short, it runs like this:
as §1

Values after ≈ are worked out from the molar mass of the structure shown.

In general, MIC refers to the lowest concentration found to suppress growth. The low end stands for greater potency, the high end for weaker potency. Regarding `CCCCNC(=O)n1c(NC(=O)OC)nc2ccccc21` [BENOMYL], the MIC in the assay with Zymoseptoria tritici worked out at 0.6 µg/mL (≈ 2.07 µM); in the assay with Rhizoctonia solani, 6.2 µg/mL (≈ 21.4 µM); against Fusarium graminearum it was 0.6 µg/mL (≈ 2.07 µM); in assay [1] it was 1.5 µg/mL (≈ 5.17 µM).

In the assay with Botrytis cinerea, `CCOC(=O)C1(C)OC(=O)N(c2cc(Cl)cc(Cl)c2)C1=O` (stereo unspecified) [CHLOZOLINATE] showed an MIC of 3.1 µg/mL (≈ 9.33 µM).

`CO/N=C(\C(=O)OC)c1ccccc1COc1ccccc1C` [KRESOXYM-METHYL]: inhibition of growth with Pyricularia oryzae (MIC) required 1.5 µg/mL (≈ 4.79 µM).

As to `COCC(=O)N(c1c(C)cccc1C)C(C)C(=O)OC` (stereo unspecified) [METALAXYL], the MIC against Phytophthora capsici was determined as 1.5 µg/mL (≈ 5.37 µM); against Globisporangium ultimum, 0.6 µg/mL (≈ 2.15 µM).

For the compound `FC(F)C(F)(F)OCC(Cn1cncn1)c1ccc(Cl)cc1Cl` (stereo unspecified) [TETRACONAZOLE], the MIC in the assay with Athelia rolfsii was 25 µg/mL (≈ 67.2 µM); with Helminthosporium it was 0.1 µg/mL (≈ 0.269 µM); in the assay with Cercospora beticola it was 1.5 µg/mL (≈ 4.03 µM).
